Screening data from PubChem.
A selection: hits, their analogues and other compounds. The true share with any hit is near 2.3%.
TRPC4 block: inhibitors of mouse TRPC4 channel; Q9QUQ5; HEK293 TRPC4beta/mu-opioid, DAMGO-evoked Fluo4 calcium flux; active compounds read low; B-score at 10 µM; 300,000 compounds, 0.39% hits;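 active = B-score over 3 SD under the library average, no early fluorescence shift, positive overall ratio signal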
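System: stable TRPC4beta/mu-opioid receptor HEK293 cells; Dosing: single-point compound dosing; Measured by: Fluo4 Ca2+ flux fluorescence; Read-out basis: per-well B score of integrated baseline-normalized Fluo4 ratio.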
TRPC6 act: activators of mouse TRPC6 channel; AID 2550; B-score at 10 µM; 310,000 compounds, 0.13% hits; Q61143; HEK293-TRPC6 membrane potential dye fluorescence; active compounds read high;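 active = B-score of the integrated fluorescence ratio above library mean plus 3 SD, and starting fluorescence ratio within library mean plus 5 SD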;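 also: higher score means more depolarization so channel activation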
TRPC4 potent: TRPC4 (mouse) allosteric potentiation. 310,000 compounds, 0.42% hits. HEK293 TRPC4beta/mu-opioid, DAMGO EC20, Fluo-4 Ca2+ flux; active compounds read high. B-score at 10 µM. Q9QUQ5;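 active = B-score of calcium response area above 5 SD of library B-scores, with initial fluorescence ratio within 5 SD of library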;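 also: B-score of integrated fluorescence ratio over time as area under calcium response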
TRPC4 act: opens the mouse TRPC4 cation channel | HEK293 TRPC4beta/mu-opioid, Fluo4 calcium fluorescence; active compounds read high | B-score at 10 µM | 310,000 compounds, 0.49% hits | AID 2237;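 active = B-score above 5 SD of library B-scores, and initial fluorescence ratio not above library mean plus 5 SD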;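 also: positive B-score marks a calcium rise read as TRPC4 activation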
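System: HEK293 cells stably co-expressing mouse TRPC4beta and mu-opioid receptor; Schedule: Fluo4 dye loading 45 min at room temperature, 110 s recording; Detection: Fluo4 fluorescence, kinetic; Evaluation: B-scored integrated calcium fluorescence ratio; Controls: buffer (low) and maximal DAMGO (high).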
TRPC6 inh: inhibitors of mouse TRPC6 channel | 310,000 compounds, 1.1% hits | Q61143 | HEK293-TRPC6, membrane potential dye, ACh-evoked depolarization; active compounds read low | AID 2553 | B-score at 10 µM;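 active = B-score under library mean minus 3 SD, initial fluorescence not abnormally high, positive integrated signal ratio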;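 also: B-score derived from integrated fluorescence ratio over the kinetic read; more negative B-score means stronger inhibition of depolarization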
TRPC4 sel inh 2: second selectivity test of TRPC6 inhibitors: effect on mouse TRPC4; HEK293 TRPC4/MOR, membrane potential dye fluorescence; channel activated by saturating DAMGO dose; inhibition, % at 10 µM; AID 2776; shares compounds with TRPC6 inh; 920 compounds, 42% hits;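 active = compounds whose fluorescence signal differed from control wells by over 3 SD, either direction, in both duplicate plates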
TRPC4 spec: mouse TRPC4 off-target activity of TRPC6 inhibitors; activity change, negative = inhibition, % at 10 µM; HEK293 TRPC4/mu-opioid, membrane potential fluorescence; 920 compounds, 61% hits; shares compounds with TRPC6 inh;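 active = rise or fall in signal beyond 3 SD of buffer-only wells in both replicate plates, either sign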;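 also: integrated kinetic ratio of fluorescence range over baseline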
HEK293 MPD ctr 2-1: parental HEK293 nonspecific activity of TRPC6 inhibitors, second screen; 920 compounds, 31% hits; parental HEK293 membrane potential dye fluorescence; maximal acetylcholine challenge after compound addition; signal change vs control, % at 10 µM; shares compounds with TRPC6 inh; AID 2779;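 active = membrane potential signal moving either way by over 3 SD of the maximum-effect control, in both duplicate plates, meaning non-specific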
HEK293 MPD ctr-1: parental HEK293 nonspecific activity of TRPC6 inhibitors; parental HEK293 membrane potential dye fluorescence; 920 compounds, 60% hits; shares compounds with TRPC6 inh; AID 2780; membrane potential signal change, % at 10 µM;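 active = membrane potential signal shifting up or down by more than 3 SD of buffer-only wells, on both duplicate plates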
HEK293 MPD ctr-2: checks TRPC6 modulator effects in parental HEK293 cells; shares compounds with TRPC6 inh; membrane potential dye fluorescence; membrane potential signal change, % at 10 µM; 2,400 compounds, 51% hits; AID 488924;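 active = membrane potential signal moves up or down beyond 5 SD from buffer-only wells, on both duplicate plates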
HEK293 MPD ctr 2-2: second check of TRPC6 modulator effects in parental HEK293 cells; membrane potential dye fluorescence; after compound, maximal acetylcholine stimulation; shares compounds with TRPC6 inh; 2,400 compounds, 14% hits; inhibition, % at 10 µM;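 active = membrane potential signal drops by more than 5 SD from the mean control signal, in both duplicate plates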;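 also: plate controls were acetylcholine ECmax control wells for no effect and buffer only wells for full effect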
TRPC4 ctr mod: mouse TRPC4 off-target activity of TRPC6 modulators | 2,400 compounds, 69% hits | shares compounds with TRPC6 inh | HEK293 TRPC4/mu-opioid, membrane potential fluorescence | AID 488927 | percent change from control (negative = decrease, positive = increase), % at 10 µM;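 active = membrane potential signal moved up or down beyond 5 SD of buffer control wells, in both duplicate plates, actives on both sides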;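 also: plate controls were assay buffer wells for no effect and DAMGO maximal-effect wells for full effect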
TRPC4/MOR inh 2: mouse TRPC4 off-target activity of TRPC6 modulators, second screen | 2,400 compounds, 55% hits | shares compounds with TRPC6 inh | HEK293 TRPC4/mu-opioid, membrane potential dye fluorescence; stimulated with maximal-effect DAMGO | inhibition, % at 10 µM;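 active = drop in membrane potential signal beyond 5 SD of the control wells in both duplicate plates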;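 also: TRPC4 counter screen for TRPC6 hits run under conditions tuned for TRPC6 not TRPC4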
TRPC6 block conf: confirmation of mouse TRPC6 inhibitors | shares compounds with TRPC6 inh | HEK293-TRPC6, membrane potential dye, ACh-evoked depolarization | inhibition, % at 10 µM | 3,300 compounds, 43% hits;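 active = fluorescence ratio falls more than 5 SD below the full-stimulation control mean, in both duplicate runs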;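 also: integrated fluorescence ratio of peak minus minimum over baseline after agonist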
TRPC6 act conf: confirmation of mouse TRPC6 activators; shares compounds with TRPC6 inh; HEK293-TRPC6 membrane potential dye fluorescence, FDSS; activation, % at 10 µM; 2,800 compounds, 11% hits;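 active = ratio signal rise beyond 5 SD above unstimulated control wells' mean, seen in both duplicate runs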;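 also: plate controls were buffer EC0 wells for no effect and acetylcholine ECmax response for full effect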
An asterisk follows results filed as active; i = inactive; . = no result given.

SMILES	TRPC4 block	TRPC6 act	TRPC4 potent	TRPC4 act	TRPC6 inh	HEK293 MPD ctr-2	HEK293 MPD ctr 2-2	TRPC4 ctr mod	TRPC4/MOR inh 2	TRPC6 block conf	TRPC6 act conf	others
CCCCCSc1cc(OC)c(CCN(C)C)cc1OC	i	i	i	i	-5.3*	i	i	i	52%*	50%*	i
CCCC(CCC)C(=O)OC[N+](C)(C)CCOC(=O)C(O)(c1ccccc1)C1CCCC1 (stereo not drawn)	i	i	i	i	-11*	.	.	.	.	92%*	i	TRPC4 sel inh 2=i;TRPC4 spec=i;HEK293 MPD ctr 2-1=-29%*;HEK293 MPD ctr-1=i
COC(=O)C1=C(c2cccc(OC)c2OC)C[C@@H]2CC[C@H]1N2C(=O)N1CCCC1	i	i	i	i	i	.	.	.	.	.	.
O=C(c1ccc(C(F)(F)F)cc1)C1CCCN(C2CCSCC2)C1 (stereo not drawn)	i	i	i	i	-7.8*	.	.	.	.	i	.	TRPC4 sel inh 2=i;TRPC4 spec=15%*;HEK293 MPD ctr 2-1=i;HEK293 MPD ctr-1=8.5%*
O=[N+]([O-])c1ccc(C2[C@H]3C(c4ccccc4)=NC4(CCCCC4)N23)cc1 (stereo partly drawn)	i	i	i	i	i	.	.	.	.	.	.
O=C(O)C(O)(c1ccccc1)C1CCCC1 (stereo not drawn)	i	i	i	i	i	.	.	.	.	.	.
c1ccc2c(c1)CC1CNCc3cccc(c31)S2 (stereo not drawn)	i	i	i	i	-7.1*	.	.	.	.	66%*	i	TRPC4 sel inh 2=62%*;TRPC4 spec=i;HEK293 MPD ctr 2-1=i;HEK293 MPD ctr-1=i
Fc1ccccc1CNCCc1ccc2c(c1)OCO2	i	i	i	i	i	.	.	.	.	.	.
CN(C)C1C(=O)C(C(N)=O)=C(O)C2(O)C(=O)C3=C(O)c4c(O)cccc4C(C)(O)C3C(O)C12 (stereo not drawn)	i	i	i	i	i	.	.	.	.	.	.
CC(C)(C)C(=O)OC[N+](C)(C)CCOC(=O)C(O)(c1ccccc1)C1CCCC1 (stereo not drawn)	i	i	i	i	-5.6*	i	83%*	i	i	86%*	i
CC(=O)NC1CC2CCC(C1)N2 (stereo not drawn)	i	i	i	i	i	.	.	.	.	.	.
O=C(CCC(=O)N1CCC2(CC1)OCCO2)Nc1nnc(C(F)(F)F)s1	i	i	i	i	i	.	.	.	.	.	.
N=C1c2ccccc2CN1NC(=O)c1ccc(Br)cc1	i	i	i	i	i	.	.	.	.	.	.
COc1cc2c(cc1O)C[C@H]1NCCc3cc4c(c-2c31)OCO4	i	i	i	i	-9.1*	.	.	.	.	53%*	i	TRPC4 sel inh 2=70%*;TRPC4 spec=-28%*;HEK293 MPD ctr 2-1=i;HEK293 MPD ctr-1=-398%*
O=C(O)Cc1cnc[nH]1	i	i	i	i	i	.	.	.	.	.	.
CCOc1cc2c(cc1OCC)-n1cccc1C(c1cc(OC)ccc1F)NC2 (stereo not drawn)	i	i	i	i	i	.	.	.	.	.	.
CN1CCC(O)(c2ccc(Cl)cc2)C(C(=O)c2ccc(Cl)cc2)C1 (stereo not drawn)	i	i	i	i	-5.4*	i	i	i	35%*	i	i
Cc1cccc(CCNCc2cc3cccc(C)c3[nH]c2=O)c1	i	i	i	i	-10*	.	.	.	.	102%*	i	TRPC4 sel inh 2=15%*;TRPC4 spec=-13%*;HEK293 MPD ctr 2-1=25%*;HEK293 MPD ctr-1=i
Cc1ccc(-c2cc(-c3ccc(C)cc3)[n+](C)o2)cc1	i	i	i	i	i	.	.	.	.	.	.
CCc1ccc(-n2c(O)c(C(C)=O)c(=O)[nH]c2=O)cc1 (tested in a mixture with another compound)	i	i	i	i	i	.	.	.	.	.	.
Cc1ccc(CC(=O)N2CCN(C)CC2)cc1	i	i	i	i	i	.	.	.	.	.	.
CC[N+](C)(CC)CCCOC(=O)C(O)(c1ccccc1)C1CCCCC1 (stereo not drawn)	i	i	i	i	-8.1*	.	.	.	.	i	i	TRPC4 sel inh 2=i;TRPC4 spec=i;HEK293 MPD ctr 2-1=i;HEK293 MPD ctr-1=i
Fc1cccc(CN2CCN(c3ccc(Cl)cc3)CC2)c1	i	i	i	i	-7.1*	.	.	.	.	i	i	TRPC4 sel inh 2=i;TRPC4 spec=i;HEK293 MPD ctr 2-1=i;HEK293 MPD ctr-1=i
CCC(C)/C=C(C)/C=C/C1=CC2=C(Cl)C(=O)C(C)(OC(C)=O)C(=O)C2=CO1 (stereo not drawn)	i	i	i	i	-6.5*	-84%*	69%*	-22%*	93%*	88%*	i
COCCCN=Cc1c(O)[nH]c(=S)[nH]c1=O	i	i	i	i	i	.	.	.	.	.	.
OCCNc1c2c(nc3ccccc13)CCCC2	i	i	i	i	-6.7*	.	.	.	.	i	i	TRPC4 sel inh 2=i;TRPC4 spec=-23%*;HEK293 MPD ctr 2-1=i;HEK293 MPD ctr-1=-362%*
OC1/C(=C/c2ccccc2F)N2CCC1CC2 (stereo not drawn)	i	i	i	i	i	.	.	.	.	.	.
CC(C)Oc1ccc(CCN)cc1Cl	i	i	i	i	i	.	.	.	.	.	.
CCNc1cc(N2CCN(C)CC2)ccc1[N+](=O)[O-]	i	i	i	i	i	.	.	.	.	.	.
CNCC(=O)c1ccccc1	i	i	i	i	i	.	.	.	.	.	.
